ChEMBL document CHEMBL4513216, “Probing the Open Global Health Chemical Diversity Library for Multistage-Active Starting Points for Next-Generation Antimalarials” (ACS Infect Dis, 2020)

Assay: Toxicity liver stage against HepG2, at 10uM
Type: cell-based
Design: test concentration 10 uM, cell line HepG2-A16-CD81EGFP
Conditions: human, HepG2-A16-CD81EGFP cells; read-out: INHIBITION
Procedure, shortened: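 Uninfected HepG2-A16-CD81EGFP cells, 3 × 10^3 per well, 1536-well, plated on prespotted compound at 10 μM final, parasite-free screening media added to match infected plates; puromycin 10 μM positive, DMSO 0.5% negative; run in parallel with 48 h PbLuc assay at 37 °C, 5% CO2; viability by CellTiter-Glo luminescence, normalized to controls.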

Structure (SMILES) | cytotoxicity at 10 µM [%]
O=C(c1c[nH]c2ccccc2c1=O)N1CCSCC1 | -5.63
O=C(CCCNc1ncccn1)N1CCCC(n2cncn2)C1 (stereo not given) | -4.56
CN(C)S(=O)(=O)c1ccc(OCCNCCn2cccn2)cc1 | 0.626
CCCNC(=O)c1nn(CC)cc1Cl | 6.11
Cc1ncc(CNCC(=O)NCC(F)(F)F)n1-c1ccccc1 | 5.57
Cc1ccc(CNCC2CCN(CCO)CC2)cc1 | -6.14
CC(=O)NCC(=O)N1Cc2c(-c3cccc(C)c3)nc(N)nc2C1C (stereo not given) | 7.66
CNCc1ccc([C@@H]2CN(C)C[C@H]2C(N)=O)cc1 | 7.67
CC(C)c1cc(N2CCC(NS(C)(=O)=O)C2)nc(C(C)C)n1 (stereo not given) | 4.34
CSc1ccc(C)c(C(=O)N2CCCC(n3cncn3)C2)c1 (stereo not given) | -13.1
NC(=O)C1CN(C(=O)Nc2ccccc2SC2CCCC2)CCO1 (stereo not given) | -5.15
CN(CCO)Cc1cc(=O)n2cc(Br)ccc2n1 | -6.69
c1ccc(-c2noc(CNC3CCCN(c4cccnn4)C3)n2)nc1 (stereo not given) | 4.86
N#CC1Sc2nnc(-c3ccccc3F)n2N=C1N (stereo not given) | -0.634
CSCc1ccc(CNCCN2CCOCC2)o1 | -0.583
CCCN(C(=O)CNC1CCc2ncnn2C1)C1=CCCCC1 (stereo not given) | 1.76
CC(C)CC(=O)NCCCc1cc(N)n(-c2ccccc2)n1 | -5.29
O=C1CCOCCN1Cc1ccc(Cl)c(F)c1 | -3.31
CCc1nc(C2CCCN2C(=O)CCCn2cncn2)no1 (stereo not given) | -11.4
COC(=O)CCc1c(C)nn(-c2nc(C)cc(=O)[nH]2)c1C | 9.22
CN(CCNC(=O)c1scnc1Cl)c1ccccc1 | 6.88
Cc1cnn(C2CN(Cc3nc(-c4ccco4)no3)C2)c1 | -14.6

Structure (SMILES) | cytotoxicity at 10 µM [%]
O[C@@H]1C[C@H]2CN(Cc3ccccc3)[C@H](Cc3ccccc3)CN2C1 | -0.658
COc1ccc2c(c1)C1(CCN(Cc3nccs3)CC1)N(C)CC2 | -148
Cc1nn(C)cc1-c1cc(C(F)(F)F)n(CCCN)n1 | -6.25
Cc1nc[nH]c1CN1CCN(C(=O)C2CC2)[C@H]2CS(=O)(=O)C[C@H]21 | 0.855
CS(=O)(=O)CCCNCc1c(Cl)cccc1N1CCCC1 | 1.18
O=C(c1cc(C2CC2)[nH]n1)N1CCCC(n2cncn2)C1 (stereo not given) | -6
CCc1nsc(N2CCCN(C(=O)COc3ccccc3)CC2)n1 | -1.74
CCn1cnnc1CNC(=O)N(C)Cc1cccc(OC(F)F)c1 | -3.73
Cc1cc(C)n(CC2CCCN2CC(=O)N(C)C)n1 (stereo not given) | -7.86
Cc1cc(C)c(CNC(=O)NCCc2cccnc2)c(=O)[nH]1 | -53.3
CCOCc1ncn2c1CN(C(=O)Nc1cccc(C)c1)CC2 | -8.92
COCCN1CCN(Cc2csc(-c3cnn(C)c3)n2)CC1 | -9.71
CC(c1nc(C2CC2)no1)N1CCc2c(ncn2C2CC2)C1 (stereo not given) | -2.52
CCOCC(=O)Nc1nccn1Cc1ccc(Br)cc1 | -44.8
O=C(Nc1nnc(C2CC2)s1)NC1CCOc2ccccc21 (stereo not given) | 24.2
O=C(NCCSC1CCCC1)c1c(F)cccc1F | 8.74
CCc1ccc2c(c1)C(CCNC(=O)Cc1cccc(F)c1)C(=O)N2 (stereo not given) | -49.1
CCc1cnc(C(C)NC(=O)N2CCCN(CC(F)F)CC2)s1 (stereo not given) | -0.423
O=C(c1cc(COc2ccc3c(c2)OCO3)[nH]n1)N1CCCO1 | -1.59
CC1=C(C(=O)N2CCCC(Cn3cc(CO)nn3)C2)OCCO1 (stereo not given) | 0.92
Cc1noc([C@@H]2CC[C@@H]3[C@@H](CCN3S(C)(=O)=O)O2)n1 | -2.16
CCNC(=O)Nc1ccc2c(ccn2CC(=O)N(CC)CC)c1 | -0.421

Structure (SMILES) | cytotoxicity at 10 µM [%]
Cc1cnn(C2CCCN(C(=O)Cc3ccc(C)s3)C2)c1 (stereo not given) | -13.4
CCOC1CC2(CCN(CCO)CC2)c2ccc(C)cc21 (stereo not given) | 9.01
Clc1ccccc1-c1nnc(CSCCN2CCOCC2)o1 | 0.728
CCCc1noc(CCC(=O)N2CCCC2c2cccc(OC)c2)n1 (stereo not given) | -9.71
CC[C@@H](c1ccccc1)n1c(CCN)n[nH]c1=O | 5.33
Fc1ccc(-c2noc(CN3CCC(c4cc[nH]n4)CC3)n2)cc1 | 18.4
O=C(O)c1ccc(S(=O)(=O)Nc2cccc(CC(F)(F)F)c2)c(F)c1 | -6.19
CC(NC(N)=O)C(=O)N(C)CCCc1cc(-c2ccccc2)no1 (stereo not given) | -1.86
O=C(Cc1cn2ccsc2n1)N1CCCC(n2cncn2)C1 (stereo not given) | -5.97
COc1ccccc1OC1CN(C(=O)c2ccccc2C(C)=O)C1 | 7.6
Cc1ccc(N2CC(c3nccc(C)n3)C2)nn1 | 8.82
Cc1cc(C)nc(C2CCN(C(=O)c3c(C)noc3C)C2)n1 (stereo not given) | -4.34
COc1cccc(S(=O)(=O)NC(=O)CC2CCCC2)c1 | 3.13
N#Cc1c(F)cccc1N1CCN(C(=O)Nc2nncs2)CC1 | -0.908
CS(=O)(=O)CC(=O)N(CCN1CCOCC1)Cc1ccco1 | 3.11
CN(C)C1CCN(C(=O)c2cccc(S(=O)(=O)NCC3(C)COC3)c2)C1 (stereo not given) | -9.22
CSc1ncccc1C(=O)NCC(c1ccco1)N(C)C (stereo not given) | 2.57
O=C(CSCC1CC1)N1CCCN(Cc2ccc(F)cc2)CC1 | 3.54
Cc1ccccc1-c1cncc(C2CCN(C3CCOCC3)CC2)n1 | -2.81
O=C(CCc1nc(-c2ccccn2)no1)N1CCCC1c1ccsc1 (stereo not given) | -14.6
O=C(NCCCn1ccnc1)NCC(c1ccco1)N1CCCCC1 (stereo not given) | 5.71
CSC1(CNC(=O)c2cccc(-n3cccn3)c2)CCOCC1 | -2.44

Structure (SMILES) | cytotoxicity at 10 µM [%]
CCc1c(C)nn(C)c1NC(=O)N1CCCOC(Cn2cccn2)C1 (stereo not given) | -8.14
CN(C)CCCNC(=O)c1ccc(N(C)S(C)(=O)=O)cc1Cl | -6.3
CC(C)COC(C)C(=O)NCc1ccccc1Cn1ccnc1 (stereo not given) | 4.9
O=C(NC1CCCN(CCCc2ccccc2)C1)C1=CCCCC1 (stereo not given) | -0.739
Cn1cnc(S(=O)(=O)N2CCCC2c2ccnc3nccn23)c1 (stereo not given) | 6.28
CN1CCC(N(C)c2ccccc2CNCc2ccco2)CC1 | -9.05
CCc1ccc(O)c(C(=O)NC2CCN(S(=O)(=O)CC)CC2)c1 | 7.37
CN(Cc1cccc(OC(F)(F)F)c1)Cc1cnn(C)c1 | -3.41
O=C1CCOC[C@]2(CN(Cc3ccccc3)C[C@H]2c2cccnc2)N1 | 4.73
CCOCC1CN(C(=O)[C@H]2CCCO2)Cc2nnn(CC3CC3)c21 (stereo not given in full) | -1.99
COc1ccc(OC)c(C2CCN(C(=O)C3CCOCC3)C2)c1 (stereo not given) | 5.6
Cc1cc(C(=O)NC2CCN(c3ncccc3C#N)CC2)on1 | 0.0456
CC(NCc1ccc(F)cc1)c1ccc2[nH]c(=O)[nH]c2c1 (stereo not given) | -9.93
CCC(Nc1ncccn1)c1cccnc1 (stereo not given) | 5.84
CC(C)c1nccc(CN2CCC(c3nc4ccccc4n3C)CC2)n1 | 7.23
CC(C)CN1CCC2(COCc3cnc(-c4ccccc4)nc32)C1 (stereo not given) | -103
CCCc1nc(N2CCN(Cc3ccccn3)CC2)c2cnn(C)c2n1 | 1.89
Cc1ncccc1CNC1CCCN(Cc2noc(C3CC3)n2)C1 (stereo not given) | -1.34
CCOCCN1CCN(Cc2nnc(-c3ccco3)o2)CC1 | -53.1
